Values after ≈ are worked out from the molar mass of the structure shown.
Key:
P388 [1] = assay: Optimal dose for antitumor activity was measured in P388 cells of CDF1 male mice in vivo; format: functional, Mus musculus
Procedure, shortened: (§1)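 CDF1 male mice, groups of seven, given 10^6 P388 cells ip on day 0; drug ip in 5% DMSO–saline on days 1, 5 and 9; controls received vehicle; range of doses tested, optimal nontoxic dose listed; median survival time; %ILS = (treated − control)/control × 100; average of two or more experiments.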

P388 [2] = assay: Median survival time of the P388 cells implanted CDF1 male mice in vivo; format: functional, Mus musculus; procedure, shortened: as §1
CCRF-CEM = assay: In vitro antitumor activity against human lymphoblastic leukemia cells.; format: functional; conditions: read-out: ID50 (the source's name)
Procedure, shortened: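 Human lymphoblastic leukemia CCRF-CEM cells grown in suspension culture; growth inhibition in vitro; ID50 (ng/mL) reported as the 50% inhibitory dose.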

P388 [3] = assay: Percent of increased life span of P388 cells implanted CDF1 male mice; format: functional, Mus musculus; procedure, shortened: as §1
P388 [4] = assay: Concentration required for 50% inhibition of incorporation of labeled uridine by P388 cells for the synthesis of RNA (in vitro); format: functional; conditions: Mus musculus, read-out: ED50 (the source's name)
P388 [5] = assay: Concentration required for 50% inhibition of incorporation of labeled thymidine by p388 cells for synthesis of DNA (in vitro); format: functional; conditions: Mus musculus, read-out: ED50 (the source's name)
Bos taurus = species on record: Bos taurus; assay: Thermal denaturation (deltaTm) of compound against calf thymus DNA was measured; format: ADME; conditions: cattle, in vitro
Procedure, shortened: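 Calf thymus DNA (MW 100 000–500 000) in 0.01 M phosphate, 5 × 10^-3 M EDTA, pH 7.0; drug 7 × 10^-4 M, DNA nucleotide 7 × 10^-3 M; 259 nm absorbance read at 0.25–1.0 °C steps; Tm taken at 50% hyperchromicity; ΔTm = complex Tm minus DNA Tm.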

Compound	Optimal dose (P388 [1])	MST (P388 [2])	IC50 (CCRF-CEM)	ILS (P388 [3])	EC50 (P388 [4])	EC50 (P388 [5])	Delta Tm (Bos taurus)
CCCCNc1c(C(=O)N[C@@H]2C(=O)N[C@H](C(C)C)C(=O)N3CCC[C@H]3C(=O)N(C)CC(=O)N(C)[C@@H](C(C)C)C(=O)O[C@@H]2C)c2nc3c(C(=O)N[C@@H]4C(=O)N[C@H](C(C)C)C(=O)N5CCC[C@H]5C(=O)N(C)CC(=O)N(C)[C@@H](C(C)C)C(=O)O[C@@H]4C)ccc(C)c3oc-2c(C)c1=O	0.9 mg/kg	15 days	0.95 µg/mL (≈ 0.724 µM)	36%			
Cc1c2oc3c(C)c(O)c(N)c(C(=O)N[C@@H]4C(=O)N[C@H](C(C)C)C(=O)N5CCC[C@H]5C(=O)N(C)CC(=O)N(C)[C@@H](C(C)C)C(=O)O[C@@H]4C)c3nc-2c(C(=O)N[C@@H]2C(=O)N[C@H](C(C)C)C(=O)N3CCC[C@H]3C(=O)N(C)CC(=O)N(C)[C@@H](C(C)C)C(=O)O[C@@H]2C)c/c1=N/Cc1ccco1 [listing 1 of 2 here]					810 nM	2450 nM	
Cc1c2oc3c(C)ccc(C(=O)N[C@@H]4C(=O)N[C@H](C(C)C)C(=O)N5CCC[C@H]5C(=O)N(C)CC(=O)N(C)[C@@H](C(C)C)C(=O)O[C@@H]4C)c3nc-2c(C(=O)N[C@@H]2C(=O)N[C@H](C(C)C)C(=O)N3CCC[C@H]3C(=O)N(C)CC(=O)N(C)[C@@H](C(C)C)C(=O)O[C@@H]2C)c(NCCCCCCCCCCN)c1=O	1.8 mg/kg	18 days	0.28 µg/mL (≈ 0.198 µM)	64%	700 nM	2700 nM	
Cc1c2oc3c(C)c(OC(=O)c4ccccc4)cc(C(=O)N[C@@H]4C(=O)N[C@H](C(C)C)C(=O)N5CCC[C@H]5C(=O)N(C)CC(=O)N(C)[C@@H](C(C)C)C(=O)O[C@@H]4C)c3nc-2c(C(=O)N[C@@H]2C(=O)N[C@H](C(C)C)C(=O)N3CCC[C@H]3C(=O)N(C)CC(=O)N(C)[C@@H](C(C)C)C(=O)O[C@@H]2C)c(N)c1=O	0.75 mg/kg	20 days	2.5 µg/mL (≈ 1.82 µM)	91%			
Cc1c2oc3c(C)ccc(C(=O)N[C@@H]4C(=O)N[C@H](C(C)C)C(=O)N5CCC[C@H]5C(=O)N(C)CC(=O)N(C)[C@@H](C(C)C)C(=O)O[C@@H]4C)c3nc-2c(C(=O)N[C@@H]2C(=O)N[C@H](C(C)C)C(=O)N3CCC[C@H]3C(=O)N(C)CC(=O)N(C)[C@@H](C(C)C)C(=O)O[C@@H]2C)c(NCCCCCCCCN)c1=O	1.8 mg/kg	14 days	0.31 µg/mL (≈ 0.224 µM)	27%			
Cc1c2oc3c(C)c(OCc4ccc(Cl)cc4)cc(C(=O)N[C@@H]4C(=O)N[C@H](C(C)C)C(=O)N5CCC[C@H]5C(=O)N(C)CC(=O)N(C)[C@@H](C(C)C)C(=O)O[C@@H]4C)c3nc-2c(C(=O)N[C@@H]2C(=O)N[C@H](C(C)C)C(=O)N3CCC[C@H]3C(=O)N(C)CC(=O)N(C)[C@@H](C(C)C)C(=O)O[C@@H]2C)c(N)c1=O	0.45 mg/kg	16 days	0.5 µg/mL (≈ 0.358 µM)	52%			
Cc1c2oc3c(C)c(O)c(N)c(C(=O)N[C@@H]4C(=O)N[C@H](C(C)C)C(=O)N5CCC[C@H]5C(=O)N(C)CC(=O)N(C)[C@@H](C(C)C)C(=O)O[C@@H]4C)c3nc-2c(C(=O)N[C@@H]2C(=O)N[C@H](C(C)C)C(=O)N3CCC[C@H]3C(=O)N(C)CC(=O)N(C)[C@@H](C(C)C)C(=O)O[C@@H]2C)c/c1=N/Cc1ccccc1					1400 nM	2700 nM	
Cc1c2oc3c(C)c(OCc4ccc([N+](=O)[O-])cc4)cc(C(=O)N[C@@H]4C(=O)N[C@H](C(C)C)C(=O)N5CCC[C@H]5C(=O)N(C)CC(=O)N(C)[C@@H](C(C)C)C(=O)O[C@@H]4C)c3nc-2c(C(=O)N[C@@H]2C(=O)N[C@H](C(C)C)C(=O)N3CCC[C@H]3C(=O)N(C)CC(=O)N(C)[C@@H](C(C)C)C(=O)O[C@@H]2C)c(N)c1=O	0.6 mg/kg	14 days	0.5 µg/mL (≈ 0.355 µM)	33%			
COc1cc(C(=O)N[C@@H]2C(=O)N[C@H](C(C)C)C(=O)N3CCC[C@H]3C(=O)N(C)CC(=O)N(C)[C@@H](C(C)C)C(=O)O[C@@H]2C)c2nc3c(C(=O)N[C@@H]4C(=O)N[C@H](C(C)C)C(=O)N5CCC[C@H]5C(=O)N(C)CC(=O)N(C)[C@@H](C(C)C)C(=O)O[C@@H]4C)c(N)c(=O)c(C)c-3oc2c1C	0.6 mg/kg	19 days	0.16 µg/mL (≈ 0.124 µM)	81%	69 nM	628 nM	
Cc1c2oc3c(C)c(OC(=O)C45CC6CC(CC(C6)C4)C5)cc(C(=O)N[C@@H]4C(=O)N[C@H](C(C)C)C(=O)N5CCC[C@H]5C(=O)N(C)CC(=O)N(C)[C@@H](C(C)C)C(=O)O[C@@H]4C)c3nc-2c(C(=O)N[C@@H]2C(=O)N[C@H](C(C)C)C(=O)N3CCC[C@H]3C(=O)N(C)CC(=O)N(C)[C@@H](C(C)C)C(=O)O[C@@H]2C)c(N)c1=O	0.5 mg/kg	28 days	0.2 µg/mL (≈ 0.14 µM)	167%	176 nM	730 nM	
CCCCOc1cc(C(=O)N[C@@H]2C(=O)N[C@H](C(C)C)C(=O)N3CCC[C@H]3C(=O)N(C)CC(=O)N(C)[C@@H](C(C)C)C(=O)O[C@@H]2C)c2nc3c(C(=O)N[C@@H]4C(=O)N[C@H](C(C)C)C(=O)N5CCC[C@H]5C(=O)N(C)CC(=O)N(C)[C@@H](C(C)C)C(=O)O[C@@H]4C)c(N)c(=O)c(C)c-3oc2c1C	0.75 mg/kg	14 days		33%	770 nM	11300 nM	
Cc1c2oc3c(C)c(OCc4ccc(Cl)c(Cl)c4)cc(C(=O)N[C@@H]4C(=O)N[C@H](C(C)C)C(=O)N5CCC[C@H]5C(=O)N(C)CC(=O)N(C)[C@@H](C(C)C)C(=O)O[C@@H]4C)c3nc-2c(C(=O)N[C@@H]2C(=O)N[C@H](C(C)C)C(=O)N3CCC[C@H]3C(=O)N(C)CC(=O)N(C)[C@@H](C(C)C)C(=O)O[C@@H]2C)c(N)c1=O	0.5 mg/kg	19 days		81%			
CCOc1cc(C(=O)N[C@@H]2C(=O)N[C@H](C(C)C)C(=O)N3CCC[C@H]3C(=O)N(C)CC(=O)N(C)[C@@H](C(C)C)C(=O)O[C@@H]2C)c2nc3c(C(=O)N[C@@H]4C(=O)N[C@H](C(C)C)C(=O)N5CCC[C@H]5C(=O)N(C)CC(=O)N(C)[C@@H](C(C)C)C(=O)O[C@@H]4C)c(N)c(=O)c(C)c-3oc2c1C	0.45 mg/kg	20 days	0.17 µg/mL (≈ 0.131 µM)	91%	151 nM	1630 nM	
Cc1c2oc3c(C)c(O)c(N)c(C(=O)N[C@@H]4C(=O)N[C@H](C(C)C)C(=O)N5CCC[C@H]5C(=O)N(C)CC(=O)N(C)[C@@H](C(C)C)C(=O)O[C@@H]4C)c3nc-2c(C(=O)N[C@@H]2C(=O)N[C@H](C(C)C)C(=O)N3CCC[C@H]3C(=O)N(C)CC(=O)N(C)[C@@H](C(C)C)C(=O)O[C@@H]2C)c/c1=N/Cc1cccc(Oc2ccccc2)c1					700 nM	1500 nM	
Cc1c2oc3c(C)c(O)c(N)c(C(=O)N[C@@H]4C(=O)N[C@H](C(C)C)C(=O)N5CCC[C@H]5C(=O)N(C)CC(=O)N(C)[C@@H](C(C)C)C(=O)O[C@@H]4C)c3nc-2c(C(=O)N[C@@H]2C(=O)N[C@H](C(C)C)C(=O)N3CCC[C@H]3C(=O)N(C)CC(=O)N(C)[C@@H](C(C)C)C(=O)O[C@@H]2C)cc1=O	1.2 mg/kg	24 days	0.95 µg/mL (≈ 0.747 µM)	129%	3220 nM	5080 nM	
Cc1c2oc3c(C)c(O)c(N)c(C(=O)N[C@@H]4C(=O)N[C@H](C(C)C)C(=O)N5CCC[C@H]5C(=O)N(C)CC(=O)N(C)[C@@H](C(C)C)C(=O)O[C@@H]4C)c3nc-2c(C(=O)N[C@@H]2C(=O)N[C@H](C(C)C)C(=O)N3CCC[C@H]3C(=O)N(C)CC(=O)N(C)[C@@H](C(C)C)C(=O)O[C@@H]2C)cc1=N					82 nM	1230 nM	
Cc1c2oc3c(C)c(O)c(N)c(C(=O)N[C@@H]4C(=O)N[C@H](C(C)C)C(=O)N5CCC[C@H]5C(=O)N(C)CC(=O)N(C)[C@@H](C(C)C)C(=O)O[C@@H]4C)c3nc-2c(C(=O)N[C@@H]2C(=O)N[C@H](C(C)C)C(=O)N3CCC[C@H]3C(=O)N(C)CC(=O)N(C)[C@@H](C(C)C)C(=O)O[C@@H]2C)c/c1=N/Cc1ccc[nH]1					184 nM	370 nM	
CCCNc1c(C(=O)N[C@@H]2C(=O)N[C@H](C(C)C)C(=O)N3CCC[C@H]3C(=O)N(C)CC(=O)N(C)[C@@H](C(C)C)C(=O)O[C@@H]2C)c2nc3c(C(=O)N[C@@H]4C(=O)N[C@H](C(C)C)C(=O)N5CCC[C@H]5C(=O)N(C)CC(=O)N(C)[C@@H](C(C)C)C(=O)O[C@@H]4C)ccc(C)c3oc-2c(C)c1=O							1.5
Cc1c2oc3c(C)c(OC(=O)c4ccc5ccccc5c4)cc(C(=O)N[C@@H]4C(=O)N[C@H](C(C)C)C(=O)N5CCC[C@H]5C(=O)N(C)CC(=O)N(C)[C@@H](C(C)C)C(=O)O[C@@H]4C)c3nc-2c(C(=O)N[C@@H]2C(=O)N[C@H](C(C)C)C(=O)N3CCC[C@H]3C(=O)N(C)CC(=O)N(C)[C@@H](C(C)C)C(=O)O[C@@H]2C)c(N)c1=O	0.9 mg/kg	18 days		71%			
Cc1c2oc3c(C)c(O)c(N)c(C(=O)N[C@@H]4C(=O)N[C@H](C(C)C)C(=O)N5CCC[C@H]5C(=O)N(C)CC(=O)N(C)[C@@H](C(C)C)C(=O)O[C@@H]4C)c3nc-2c(C(=O)N[C@@H]2C(=O)N[C@H](C(C)C)C(=O)N3CCC[C@H]3C(=O)N(C)CC(=O)N(C)[C@@H](C(C)C)C(=O)O[C@@H]2C)c/c1=N/Cc1ccco1 [listing 2 of 2 here]							5.8

Reference: ChEMBL document CHEMBL1121923, “N2- and C-7 substituted actinomycin D analogues: synthesis, DNA-binding affinity, and biochemical and biological properties. Structure-activity relationship” (J Med Chem, 1981)
